Measured values pooled from the literature.
Compare with care: the assays were run in different laboratories.
Target: Carbonic anhydrase 1 (CA1, Homo sapiens, UniProt P00915)
Effect on: enzyme activity
Mode: inhibitor

technique | Ki | SMILES
– | 8.7 µM | CC(C)[C@H](N)C(=O)OCCOCn1cnc2c(=O)[nH]c(N)nc21
stopped-flow | > 100 µM | COc1ccc(OC(=O)c2ccc(=O)oc2)cc1
– | 6.98 µM | CN1CCC(=C2c3ccccc3CC(=O)c3sccc32)CC1
stopped-flow | > 100 µM | Cc1c(Cl)c(=O)oc2cc(OCCCCSC#N)ccc12
stopped-flow | > 100 µM | O=C(OCc1cn(-c2ccc(Cl)cc2)nn1)c1ccc(=O)oc1
stopped-flow | 0.0475 µM | CC(C(=O)Nc1nnc(S(N)(=O)=O)s1)C1CCCCC1 (centres unmarked)
stopped-flow | > 100 µM | C#CCNC(=O)c1ccc(=O)oc1
– | 13.9 µM | CN(C)CCC(c1ccccc1)c1ccccn1 (centres unmarked)
stopped-flow | 2.43 µM | NS(=O)(=O)c1cnc(NC(=O)CCc2ccccc2)s1
stopped-flow | > 100 µM | O=C(OCc1cn(-c2ccc([N+](=O)[O-])cc2)nn1)c1ccc(=O)oc1
stopped-flow | 0.0827 µM | CC1CCCC(C(=O)Nc2nnc(S(N)(=O)=O)s2)C1 (centres unmarked)
stopped-flow | > 100 µM | O=C(OC1CCCCC1)c1ccc(=O)oc1
– | 7.16 µM | COc1ccnc(C[S+]([O-])c2nc3ccc(OC(F)F)cc3[nH]2)c1OC (centres unmarked)
stopped-flow | 0.334 µM | CC1(C(=O)Nc2nnc(S(N)(=O)=O)s2)CCC1
– | 10.3 µM | OCCOCCN1CCN(C(c2ccccc2)c2ccc(Cl)cc2)CC1 (centres unmarked)
stopped-flow | > 100 µM | N#CSCCCCOc1ccc2c(-c3ccccc3)cc(=O)oc2c1
stopped-flow | 0.0541 µM | CC1(C)CCN(CC(=O)Nc2nnc(S(N)(=O)=O)s2)CC1
stopped-flow | > 100 µM | CC1CCCCC1OC(=O)c1ccc(=O)oc1 (centres unmarked)
– | 7.68 µM | COc1cc(C)c(/C=C/C(C)=C/C=C/C(C)=C/C(=O)O)c(C)c1C
stopped-flow | 0.0518 µM | Cc1ccccc1CC(=O)Nc1nnc(S(N)(=O)=O)s1
